In the library only some 2.9% were active in any assay of this set; here they are far more common.
ABHD5 PLIN5 PPI: ABHD5-PLIN5 interaction inhibitors, primary screen, cell lysate, split luciferase complementation, luminescence | inhibition, % at 4 µM | Split G. princeps luciferase complementation, 4 h | AID 602281, 2012 | hit rate 0.78% among 360,000;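 active means inhibition above the mean inhibition across every tested compound plus 3 SD, cut at about 22% in these data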;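 further: 0% = DMSO only wells and the 100% control is not disclosed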
A3G deaminase: APOBEC3G DNA deaminase inhibitors, primary screen, biochemical, fluorescence, single-stranded DNA substrate, uHTS | DNA dC->dU-editing enzyme APOBEC-3G (Homo sapiens), Q9HC16 | recombinant A3G, ssDNA deamination FAM/TAMRA fluorescence | inhibition, % at 20 µM | hit rate 0.28% among 330,000;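 active means inhibition of at least 40% at 20 µM, with no more than 30% in the related APOBEC3A deaminase screen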;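 further: plate controls were DMSO wells with A3G for no effect and wells lacking A3G enzyme for full effect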
PRMT1 inh: PRMT1 methyltransferase inhibitors, primary screen, biochemical, fluorescence polarization. recombinant PRMT1, activity-based probe fluorescence polarization. inhibition, % at 2.79 µM. hit rate 1.3% among 370,000;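 active means inhibition above about 21% made by adding two undisclosed values, limit read from the data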
Target sequence (Q99873 whole entry, looked up): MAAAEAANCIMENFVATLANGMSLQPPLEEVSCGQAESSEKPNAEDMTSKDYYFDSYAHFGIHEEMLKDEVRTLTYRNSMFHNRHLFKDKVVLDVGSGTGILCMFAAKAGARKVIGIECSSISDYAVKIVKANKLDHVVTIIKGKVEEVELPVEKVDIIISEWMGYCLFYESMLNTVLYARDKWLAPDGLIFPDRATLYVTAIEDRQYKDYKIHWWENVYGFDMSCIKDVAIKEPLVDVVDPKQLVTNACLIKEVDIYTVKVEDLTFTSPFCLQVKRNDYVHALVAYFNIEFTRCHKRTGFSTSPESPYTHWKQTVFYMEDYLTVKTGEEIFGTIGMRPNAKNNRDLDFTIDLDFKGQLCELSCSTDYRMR
HCV NS3 hel inh: inhibitors of HCV NS3 helicase, primary screen, biochemical, Cy5 molecular beacon fluorescence | NS3 helicase DNA unwinding | hit rate 0.56% among 290,000 | inhibition, % at 10.9 µM | AID 1800, 2009 | Hepatitis C virus NS3 helicase;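 active means inhibition above the mean of all tested compounds plus 3 SD, set per campaign, cut at about 35% in these data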;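 further: 0% = DMSO wells and 100% = thioflavine S control wells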
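Test system: hepatitis C virus NS3 helicase domain fragment enzyme. Also added: annealed dual-labelled DNA beacon duplex, ATP-started. Timing: 60 min unwinding reaction at 25 °C after ATP addition. Technique: Cy5 fluorescence. Measure: % inhibition of unwinding.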
APOBEC3A inh: APOBEC3A ssDNA deaminase inhibitors, primary screen, selectivity assay for APOBEC3G inhibitor project, biochemical, FAM/TAMRA oligo cleavage fluorescence. recombinant A3A, FAM/TAMRA ssDNA deamination fluorescence. hit rate 0.41% among 330,000. inhibition, % at 20 µM. DNA dC->dU-editing enzyme APOBEC-3A (Homo sapiens), P31941;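 active means at least 40% inhibition at 20 µM here, with at most 30% in a related deaminase screen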;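 further: plate controls were A3A with DMSO for no effect and wells lacking A3A enzyme for full effect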
Target sequence (P31941 whole entry, looked up): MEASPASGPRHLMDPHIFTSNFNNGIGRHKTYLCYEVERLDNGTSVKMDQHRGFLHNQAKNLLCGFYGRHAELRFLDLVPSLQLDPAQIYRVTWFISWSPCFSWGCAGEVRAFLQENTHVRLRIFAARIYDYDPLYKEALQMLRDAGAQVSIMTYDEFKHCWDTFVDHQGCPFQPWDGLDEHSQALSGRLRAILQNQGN
HCV core dimer: inhibitors of HCV core protein dimerization, primary screen, biochemical, TR-FRET, high-throughput; TR-FRET GST/Flag-core106 dimerization, 1536-well; inhibition, % at 5 µM; hit rate 0.33% among 300,000; AID 1899, 2009;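 active means inhibition above the mean of all tested compounds plus 3 SD, set per screening campaign, cut at about 45% in these data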
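assay system = GST-tagged and Flag-tagged HCV core protein residues 1-106 | controls = unlabelled core106 and no-GST-core106 wells | incubation = compound-protein-antibody incubation 4 h at 22.5 °C | probe or stimulus = Eu donor and XL665 acceptor anti-tag antibodies | read-out = % inhibition based on acceptor/donor emission ratio | signal = TR-FRET 671 and 617 nm emission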
APOBEC3A confirm: APOBEC3A deaminase inhibitors, retest, confirmation, selectivity assay for APOBEC3G inhibitor project, biochemical, single concentration, fluorescence readout | shares compounds with APOBEC3A inh | recombinant A3A, ssDNA deaminase UDG fluorescence assay | inhibition, % at 20 µM | hit rate 63% among 1,400;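 active means inhibition reaching a set limit, 80% of the first screen's cutoff, at 20 µM in any replicate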;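 further: plate controls were DMSO wells with A3A for no effect and wells lacking A3A enzyme for full effect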
UDG ctr A3A: E. coli UDG inhibitors, confirmation, counter-screen for APOBEC3A inhibitor project, biochemical, single concentration, fluorescence, FAM/TAMRA oligo; shares compounds with APOBEC3A inh; UDG counterscreen, FAM/TAMRA uracil oligo fluorescence; inhibition, % at 20 µM; 1,000 tested, under 10 active; call rule not given here
* marks the source's active call; other numbers are inactive results; . = not tested or not shown.

SMILES	ABHD5 PLIN5 PPI	A3G deaminase	PRMT1 inh	HCV NS3 hel inh	APOBEC3A inh	HCV core dimer	APOBEC3A confirm	UDG ctr A3A
CCOC(=O)C(c1ccccc1)C(Nc1ccc(F)cc1)c1ccccn1 (stereo not drawn)	3.1	-0.1	-3.5	-9.3	-1.8	0.2	.	.
CC[n+]1ccccc1/C=C/Nc1ccccc1	-1.7	17.6	4.9	0.3	60.9*	-1.1	69.6*	6.8
O=C(N[C@@H](Cc1ccccc1)C(=O)NCc1ccc(F)cc1)C1CCNCC1	1.6	-0.8	0.9	-0.8	-1.3	1.4	.	.
C=CCN=C1N[C@@H](c2ccccc2)C(C(=O)OC)=C(C)N1CC	0.7	23.4	.	5.3	66.0*	-6.3	58.4*	1.5
O=C(O)c1ccc(CSc2n[nH]c(-c3ccco3)n2)cc1	-4.8	25.9	7.5	36.2*	84.9*	-13.5	59.1*	0.6
CCn1c(SCC(=O)NC2CCCCC2)nc2ccccc2c1=O	2.7	15.4	3.4	0.6	62.7*	-0.8	51.3*	-3.2
COc1ccc(OC)c(CN2C(=O)CCCC2(C)c2nnnn2C2CCCC2)c1 (stereo not drawn)	.	.	-5.0	.	.	.	.	.
CSc1ccccc1NC(=O)CN(C)CC(=O)c1[nH]c(C)c(C(C)=O)c1C	4.1	19.5	3.0	.	67.8*	.	50.2*	-0.6
CC1(C(=O)N2Cc3ccccc3C2)CCN1C(=O)C1(c2ccccc2)CC1 (stereo not drawn)	-9.5	.	-6.8	.	.	.	.	.
COc1ccc(-c2nnc(SCC(=O)Nc3ccc(C)cc3)n2C)cc1	-9.7	-3.7	2.0	-1.6	-0.7	0.2	.	.
CCOc1ccc(N(CC(=O)Nc2ccccc2)S(C)(=O)=O)cc1	-0.4	9.1	-1.1	-6.6	42.7*	0.0	63.8*	-3.7
CCCCn1c(N)c(N(CCC(C)C)C(=O)C2CC(=O)N(c3cccc(SC)c3)C2)c(=O)[nH]c1=O (stereo not drawn)	-0.8	9.3	4.4	.	45.2*	-3.9	0.1	.
CN(Cc1ccccc1C(F)(F)F)C(=O)C1CCC(=O)N(CC2CCCCC2)C1 (stereo not drawn)	4.9	.	0.5	.	.	.	.	.
CCCCn1c(N)c(N(CCOC)C(=O)c2cc(-c3ccco3)nc3ccccc23)c(=O)[nH]c1=O	5.9	17.9	13.6	.	41.5*	13.9	29.8*	-0.7
COC(=O)[C@]12C[C@H](CC(=O)N3CCN(C(=O)C4CC4)CC3)C(=O)N(Cc3ccco3)C1=C[C@H](C1CCCC1)O[C@@H]2C	.	.	2.0	.	.	.	.	.
Cc1ccc2nc(-c3ccc(NC(=O)CSCC(=O)O)cc3)sc2c1	11.0	-2.7	-6.6	32.2	3.2	14.4	.	.
COc1ccc(S[C@]2(C(=O)N3CCOCC3)CC(=O)N(c3ccccc3)[C@@H]2c2ccc(OC)cc2)cc1	.	.	5.8	.	.	.	.	.
CCCS(=O)(=O)NC(=O)C1(C)CCN(C(=O)c2ccc(C(F)(F)F)nc2C)C1 (stereo not drawn)	-3.5	.	.	.	.	.	.	.
CCOc1ccc(C(=O)CCC(=O)N(CC)CC(=O)NCc2cccs2)cc1	-6.1	-9.9	12.6	.	1.0	2.1	.	.
CCCNC(=O)C[C@H]1CC[C@@H]2[C@H](COC[C@@H](O)CN2C(=O)c2ccccn2)O1	-2.7	.	0.0	.	.	.	.	.
COC(=O)[C@]12C[C@H](CC(=O)N3CCCC3)C(=O)N(Cc3ccco3)C1=C[C@H](C1CCCC1)O[C@@H]2C	.	.	-3.2	.	.	.	.	.
CCCn1c2c(c(=N)c3c1CCC3)CCCC2	7.0	16.1	0.6	-2.1	91.7*	-4.8	76.7*	-1.0
O=C(CSc1nnnn1Cc1ccccc1)N1CCN(c2ccccc2)CC1	2.7	12.7	1.6	16.9	47.2*	1.6	26.7	.
COc1cc(/C=C2/SC(=S)N(Cc3ccccc3)C2=O)ccc1O	-6.5	-26.3	5.3	-0.2	-7.0	-4.3	.	.
CCCCCCCn1c2c(c(=N)c3ccccc31)CCC2	7.2	20.7	-4.7	-27.9	73.9*	2.6	77.8*	-2.1
SMILES	ABHD5 PLIN5 PPI	A3G deaminase	PRMT1 inh	HCV NS3 hel inh	APOBEC3A inh	HCV core dimer	APOBEC3A confirm	UDG ctr A3A
CC(OC(=O)c1cccc([N+](=O)[O-])c1)C(=O)NCc1ccc2c(c1)OCO2 (stereo not drawn)	3.8	-4.0	0.1	2.3	48.9*	-1.6	-6.0	-3.2
CC(Nc1cc(C)cc(C)c1)=[N+](C)CCNS(=O)(=O)c1ccc(Cl)cc1	-1.3	9.2	-0.9	-28.7	44.6*	-1.3	66.7*	0.4
CCOCc1cnc(C)nc1NCC(=O)c1c(C)[nH]c2ccc(OC)cc12	4.5	21.2	-3.6	2.3	54.9*	-0.8	79.8*	2.0
CS(=O)(=O)c1cccc(C(=O)OCC(=O)Nc2ccc3c(c2)OCO3)c1	-9.2	3.3	4.4	.	2.1	.	.	.
Nc1[nH]c(C(=O)c2ccccc2)c(-c2ccccc2)c1C(=O)NCCc1c[nH]c2ccccc12	.	.	0.5	.	.	.	.	.
C=CC1=C(C(=O)O)N2C(=O)[C@@H](NC(=O)/C(=N\O)c3csc(N)n3)[C@H]2SC1 (stereo in doubt)	-4.3	18.5	12.6	.	89.2*	-54.5	87.9*	.
COC(=O)c1c(N)[nH]c(C(=O)c2ccccc2)c1-c1ccccc1Br	-8.7	.	3.3	.	.	.	.	.
CCOC(=O)N1CCN(c2ccc(C(=O)c3cccc(F)c3)cc2)CC1	11.1	-0.6	.	10.5	44.9*	5.7	-6.9	-2.0
COc1ccc(/C=C/C(=O)NCC2COc3ccccc3O2)cc1OC (stereo not drawn)	0.8	-4.4	-0.8	-5.4	-1.1	-4.6	.	.
N#Cc1cn(N2CCCCC2)c(=O)[nH]c1=O	-4.0	-5.0	9.0	9.1	2.9	0.5	.	.
Cc1nc2nc(C)n(-c3ccccc3)c2s1	-2.2	30.0	5.2	4.9	48.2	35.0	46.9*	-2.5
COc1cc(/C=C/C(=O)O)cc(S(=O)(=O)Nc2ccc(F)cc2)c1OC	-0.7	1.4	0.3	4.6	0.7	-11.0	.	.
CCOC(=O)c1c(NC(=O)C2C3C=CC(CC3)C2C(=O)O)sc(C)c1C (stereo not drawn)	-9.6	-1.6	10.6	3.1	-3.0	1.8	.	.
OCc1cn(-c2ccccc2)nc1-c1ccco1	16.8	-6.2	0.7	3.9	-2.2	11.6	.	.
CN1CCC(N(C)S(=O)(=O)c2ccc(NC(=O)COc3ccc([N+](=O)[O-])cc3)cc2)CC1	-2.6	8.8	0.9	.	49.8*	-0.8	51.6*	-1.2

From PubChem BioAssay
